Reference: ChEMBL document CHEMBL3286113, “New potent antibacterial oxazolidinone (MRX-I) with an improved class safety profile” (J Med Chem, 2014)
≈ marks a conversion by molar mass, not a printed value.

Tests used:
Streptococcus pyogenes [1] = assay: Antibacterial activity against Streptococcus pyogenes; assay type: functional
Enterococcus faecalis [2] = assay: Antibacterial activity against vancomycin-resistant Enterococcus faecalis isolate EFL 4041 in po dosed mouse systemic infection model; assay type: functional; conditions: isolate EFL 4041, po
Enterococcus faecalis [3] = assay: Bacteriostatic activity against vancomycin-sensitive Enterococcus faecalis; assay type: functional
Streptococcus pyogenes [4] = assay: Antibacterial activity against Streptococcus pyogenes isolate 556; assay type: functional
Streptococcus pneumoniae [5] = assay: Bactericidal activity against penicillin-sensitive Streptococcus pneumoniae; assay type: functional
Rattus norvegicus [6] = assay: Toxicity in female rat assessed as effect on mean corpuscular hemoglobin level at 100 mg/kg/day, po bid administered for 4 weeks (reference value: 19.5 pg); assay type: organism-based; set-up: route oral; conditions: in vivo, 672 h
Staphylococcus aureus [7] = assay: Antibacterial activity against methicillin-sensitive Staphylococcus aureus ATCC 29213; assay type: functional
Rattus norvegicus [8] = assay: Toxicity in female rat assessed as effect on reticulocyte count at 100 mg/kg/day, po bid administered for 4 weeks (reference value: 1.48%); assay type: organism-based; set-up: route oral; conditions: in vivo, 672 h
Enterococcus faecalis [9] = assay: Antibacterial activity against vancomycin-sensitive Enterococcus faecalis ATCC 29212 in po dosed mouse systemic infection model; assay type: functional; conditions: ATCC 29212, po
Rattus norvegicus [10] = assay: Toxicity in female rat assessed as effect on mean corpuscular volume at 100 mg/kg/day, po bid administered for 4 weeks (reference value: 53.72 fL); assay type: organism-based; set-up: route oral; conditions: in vivo, 672 h
Staphylococcus aureus [11] = assay: Antibacterial activity against linezolid-resistant Staphylococcus aureus isolate 4184; assay type: functional
Enterococcus faecium [12] = assay: Bacteriostatic activity against vancomycin-sensitive Enterococcus faecium; assay type: functional
Staphylococcus aureus [13] = assay: Antibacterial activity against methicillin-sensitive Staphylococcus aureus isolate 15 in po dosed mouse systemic infection model; assay type: functional; conditions: isolate 15, po
Streptococcus pneumoniae [14] = assay: Bactericidal activity against penicillin intermediate-sensitive Streptococcus pneumoniae; assay type: functional
Rattus norvegicus [15] = assay: Toxicity in female rat assessed as effect on platelet count at 100 mg/kg/day, po bid administered for 4 weeks (reference value: 654.6 x 10^9/L); assay type: organism-based; set-up: route oral; conditions: in vivo, 672 h
Streptococcus mitis = assay: Antibacterial activity against Streptococcus mitis; assay type: functional
Streptococcus pneumoniae [16] = assay: Antibacterial activity against penicillin-sensitive Streptococcus pneumoniae isolate 0806 in po dosed mouse systemic infection model; assay type: functional; conditions: isolate 0806, po
Staphylococcus aureus [17] = assay: Antibacterial activity against Staphylococcus aureus in po dosed mouse septicemia model; assay type: functional
Staphylococcus aureus [18] = assay: Antibacterial activity against methicillin-resistant Staphylococcus aureus by broth microdilution method; assay type: functional
Outline: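 MIC determined against methicillin-resistant S. aureus strain SAU1009.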

[19] = biological target: T1, Amine oxidase [flavin-containing] A (Homo sapiens, UniProt P21397); assay: Inhibition of MAO-A (unknown origin) using tyramine as substrate after 30 to 60 mins by fluorescence plate reader analysis
T1 sequence (P21397 whole entry): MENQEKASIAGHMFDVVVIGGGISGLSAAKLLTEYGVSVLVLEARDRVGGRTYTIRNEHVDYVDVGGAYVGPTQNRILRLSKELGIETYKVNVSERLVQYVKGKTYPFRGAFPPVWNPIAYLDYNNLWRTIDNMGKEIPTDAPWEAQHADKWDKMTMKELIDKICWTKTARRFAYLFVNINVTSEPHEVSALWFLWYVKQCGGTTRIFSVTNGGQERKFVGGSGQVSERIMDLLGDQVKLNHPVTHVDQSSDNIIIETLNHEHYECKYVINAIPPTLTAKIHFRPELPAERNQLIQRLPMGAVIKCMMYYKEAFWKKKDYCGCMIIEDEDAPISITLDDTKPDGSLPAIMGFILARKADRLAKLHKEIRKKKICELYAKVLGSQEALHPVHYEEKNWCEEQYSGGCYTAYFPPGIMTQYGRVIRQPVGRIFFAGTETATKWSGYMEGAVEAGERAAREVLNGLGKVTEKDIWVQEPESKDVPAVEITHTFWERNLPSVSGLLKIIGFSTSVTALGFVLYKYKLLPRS

Streptococcus anginosus = assay: Antibacterial activity against Streptococcus anginosus; assay type: functional
[20] = tested on: Staphylococcus haemolyticus; assay: Antibacterial activity against Staphylococcus haemolyticus; assay type: functional
[21] = Myelosuppression activity against human CD34-positive blood stem/progenitor cells assessed as growth inhibition after 9 to 10 days by CellTiter-Glo luminescent assay
Staphylococcus aureus [22] = assay: Antibacterial activity against methicillin-resistant Staphylococcus aureus by agar dilution method; assay type: functional
Outline: (§1)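 MIC determined by agar dilution across S. aureus/MRSA isolates; MIC90 is the concentration inhibiting 90% of strains tested.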

Staphylococcus aureus [23] = assay: Antibacterial activity against methicillin-sensitive Staphylococcus aureus ATCC 29213 in po dosed mouse systemic infection model; assay type: functional; conditions: ATCC 29213, po
Enterococcus faecalis [24] = assay: Antibacterial activity against vancomycin-sensitive/high-level gentamycin-resistant Enterococcus faecalis isolate HH22 in po dosed mouse systemic infection model; assay type: functional; conditions: EnGen0297, po
Rattus norvegicus [25] = assay: Toxicity in female rat assessed as effect on neutrophil count at 100 mg/kg/day, po bid administered for 4 weeks (reference value: 22.4%); assay type: organism-based; set-up: route oral; conditions: in vivo, 672 h
[26] = tested on: Staphylococcus epidermidis; assay: Antibacterial activity against methicillin-resistant Staphylococcus epidermidis; assay type: functional
Rattus norvegicus [27] = assay: Toxicity in female rat assessed as effect on hematocrit level at 100 mg/kg/day, po bid administered for 4 weeks (reference value: 39.08%); assay type: organism-based; set-up: route oral; conditions: in vivo, 672 h
Enterococcus faecium [28] = assay: Bacteriostatic activity against vancomycin-resistant Enterococcus faecium; assay type: functional
Rattus norvegicus [29] = assay: Toxicity in female rat assessed as effect on lymphocyte count at 100 mg/kg/day, po bid administered for 4 weeks (reference value: 74.8%); assay type: organism-based; set-up: route oral; conditions: in vivo, 672 h
Streptococcus agalactiae = assay: Antibacterial activity against Streptococcus agalactiae; assay type: functional
Rattus norvegicus [30] = assay: Toxicity in female rat assessed as effect on WBC count at 100 mg/kg/day, po bid administered for 4 weeks (reference value: 3.66 x 10^9/L); assay type: organism-based; set-up: route oral; conditions: in vivo, 672 h
[31] = tested on: Staphylococcus saprophyticus; assay: Antibacterial activity against Staphylococcus saprophyticus; assay type: functional
Staphylococcus [32] = assay: Antibacterial activity against coagulase-negative Staphylococcus; assay type: functional
[33] = tested on: Streptococcus constellatus; assay: Antibacterial activity against Streptococcus constellatus; assay type: functional
Rattus norvegicus [34] = assay: Toxicity in female rat assessed as effect on hemoglobin level at 100 mg/kg/day, po bid administered for 4 weeks (reference value: 141.8 g/L); assay type: organism-based; set-up: route oral; conditions: in vivo, 672 h
Streptococcus pneumoniae [35] = assay: Antibacterial activity against penicillin intermediate-sensitive Streptococcus pneumoniae ATCC 49619 clinical isolate in po dosed mouse systemic infection model; assay type: functional; conditions: ATCC 49619, po
Streptococcus sanguinis = assay: Antibacterial activity against Streptococcus sanguinis; assay type: functional
Streptococcus pneumoniae [36] = assay: Antibacterial activity against penicillin-resistant Streptococcus pneumoniae isolate 0613 in po dosed mouse systemic infection model; assay type: functional; conditions: isolate 0613, po
[37] = tested on: Streptococcus dysgalactiae subsp. equisimilis; assay: Antibacterial activity against Streptococcus equisimilis; assay type: functional
Enterococcus = assay: Bacteriostatic activity against vancomycin-sensitive Enterococcus; assay type: functional
Streptococcus pneumoniae [38] = assay: Bactericidal activity against penicillin-resistant Streptococcus pneumoniae; assay type: functional
Staphylococcus aureus [39] = assay: Antibacterial activity against methicillin-resistant Staphylococcus aureus isolate 0605 in po dosed mouse systemic infection model; assay type: functional; conditions: isolate 0605, po
Streptococcus pyogenes [40] = assay: Antibacterial activity against Streptococcus pyogenes isolate 556 in po dosed mouse systemic infection model; assay type: functional; conditions: isolate 556, po
Rattus norvegicus [41] = assay: Toxicity in female rat assessed as effect on RBC count at 100 mg/kg/day, po bid administered for 4 weeks (reference value: 7.28 x 10^12/L); assay type: organism-based; set-up: route oral; conditions: in vivo, 672 h
[42] = tested on: Staphylococcus epidermidis; assay: Antibacterial activity against methicillin-sensitive Staphylococcus epidermidis; assay type: functional
Staphylococcus aureus [43] = assay: Antibacterial activity against Staphylococcus aureus by agar dilution method; assay type: functional; outline: as §1
Staphylococcus aureus [44] = assay: Antibacterial activity against methicillin-sensitive Staphylococcus aureus; assay type: functional
Staphylococcus [45] = assay: Antibacterial activity against beta-lactamase-negative Staphylococcus; assay type: functional
Staphylococcus aureus [46] = assay: Antibacterial activity against methicillin-resistant Staphylococcus aureus isolate 0612 in po dosed mouse systemic infection model; assay type: functional; conditions: isolate 0612, po
Staphylococcus aureus [47] = assay: Antibacterial activity against Staphylococcus aureus; assay type: functional

CC(=O)NC[C@H]1CN(c2ccc(N3CCOCC3)c(F)c2)C(=O)O1 [LINEZOLID]
MIC50 (Streptococcus pyogenes [1]): 1 µg/mL (≈ 2.96 µM)
MIC90 (Streptococcus pyogenes [1]): 1 µg/mL (≈ 2.96 µM)
ED50 (Enterococcus faecalis [2]): 6 mg/kg
MIC50 (Enterococcus faecalis [3]): 1 µg/mL (≈ 2.96 µM)
MIC90 (Enterococcus faecalis [3]): 1 µg/mL (≈ 2.96 µM)
MIC (Streptococcus pyogenes [4]): 1 µg/mL (≈ 2.96 µM)
MIC50 (Streptococcus pneumoniae [5]): 0.5 µg/mL (≈ 1.48 µM)
MIC90 (Streptococcus pneumoniae [5]): 1 µg/mL (≈ 2.96 µM)
Activity (Rattus norvegicus [6]): 20.52 pg
MIC (Staphylococcus aureus [7]): 1 µg/mL (≈ 2.96 µM)
Activity (Rattus norvegicus [8]): 1.64%
ED50 (Enterococcus faecalis [9]): 13.4 mg/kg
Activity (Rattus norvegicus [10]): 54.74 fL
MIC (Staphylococcus aureus [11]): > 16 µg/mL
MIC50 (Enterococcus faecium [12]): 1 µg/mL (≈ 2.96 µM)
MIC90 (Enterococcus faecium [12]): 1 µg/mL (≈ 2.96 µM)
ED50 (Staphylococcus aureus [13]): 5.9 mg/kg
MIC50 (Streptococcus pneumoniae [14]): 0.5 µg/mL (≈ 1.48 µM)
MIC90 (Streptococcus pneumoniae [14]): 0.5 µg/mL (≈ 1.48 µM)
Activity (Rattus norvegicus [15]): 487.4 ×10⁹ /L
MIC50 (Streptococcus mitis): 1 µg/mL (≈ 2.96 µM)
MIC90 (Streptococcus mitis): 1 µg/mL (≈ 2.96 µM)
ED50 (Streptococcus pneumoniae [16]): 16.8 mg/kg
ED50 (Staphylococcus aureus [17]): 6.3 mg/kg
MIC90 (Staphylococcus aureus [18]): 2 µg/mL (≈ 5.93 µM)
IC50 [19]: 24 µM
MIC50 (Streptococcus anginosus): 0.5 µg/mL (≈ 1.48 µM)
MIC90 (Streptococcus anginosus): 1 µg/mL (≈ 2.96 µM)
MIC [20]: 0.5 µg/mL (≈ 1.48 µM)
MIC50 [20]: 0.5 µg/mL (≈ 1.48 µM)
MIC90 [20]: 1 µg/mL (≈ 2.96 µM)
IC50 [21]: 6.3 µg/mL (≈ 18.7 µM)
MIC50 (Staphylococcus aureus [22]): 1 µg/mL (≈ 2.96 µM)
MIC90 (Staphylococcus aureus [22]): 1 µg/mL (≈ 2.96 µM)
ED50 (Staphylococcus aureus [23]): 9 mg/kg
ED50 (Enterococcus faecalis [24]): 5.6 mg/kg
Activity (Rattus norvegicus [25]): 13%
MIC50 [26]: 0.5 µg/mL (≈ 1.48 µM)
MIC90 [26]: 1 µg/mL (≈ 2.96 µM)
Activity (Rattus norvegicus [27]): 30.18%
MIC (Enterococcus faecium [28]): 1 µg/mL (≈ 2.96 µM)
MIC50 (Enterococcus faecium [28]): 1 µg/mL (≈ 2.96 µM)
MIC90 (Enterococcus faecium [28]): 1 µg/mL (≈ 2.96 µM)
Activity (Rattus norvegicus [29]): 86.2%
MIC (Streptococcus agalactiae): 1 µg/mL (≈ 2.96 µM)
MIC50 (Streptococcus agalactiae): 1 µg/mL (≈ 2.96 µM)
MIC90 (Streptococcus agalactiae): 1 µg/mL (≈ 2.96 µM)
Activity (Rattus norvegicus [30]): 1.9 ×10⁹ /L
MIC50 [31]: 1 µg/mL (≈ 2.96 µM)
MIC90 [31]: 1 µg/mL (≈ 2.96 µM)
MIC50 (Staphylococcus [32]): 0.5 µg/mL (≈ 1.48 µM)
MIC90 (Staphylococcus [32]): 1 µg/mL (≈ 2.96 µM)
MIC50 [33]: 1 µg/mL (≈ 2.96 µM)
MIC90 [33]: 1 µg/mL (≈ 2.96 µM)
Activity (Rattus norvegicus [34]): 112.8 g/L
ED50 (Streptococcus pneumoniae [35]): 8.17 mg/kg
MIC (Streptococcus sanguinis): 0.06 µg/mL (≈ 0.178 µM)
ED50 (Streptococcus pneumoniae [36]): 9.3 mg/kg
MIC [37]: 0.5 µg/mL (≈ 1.48 µM)
MIC50 [37]: 0.5 µg/mL (≈ 1.48 µM)
MIC90 [37]: 1 µg/mL (≈ 2.96 µM)
MIC50 (Enterococcus): 1 µg/mL (≈ 2.96 µM)
MIC90 (Enterococcus): 1 µg/mL (≈ 2.96 µM)
MIC50 (Streptococcus pneumoniae [38]): 0.5 µg/mL (≈ 1.48 µM)
MIC90 (Streptococcus pneumoniae [38]): 0.5 µg/mL (≈ 1.48 µM)
ED50 (Staphylococcus aureus [39]): 10.2 mg/kg
ED50 (Streptococcus pyogenes [40]): 7.8 mg/kg
Activity (Rattus norvegicus [41]): 5.52 ×10¹² /L
MIC50 [42]: 0.5 µg/mL (≈ 1.48 µM)
MIC90 [42]: 0.5 µg/mL (≈ 1.48 µM)
MIC90 (Staphylococcus aureus [43]): 8 µg/mL (≈ 23.7 µM)
MIC50 (Staphylococcus aureus [44]): 1 µg/mL (≈ 2.96 µM)
MIC90 (Staphylococcus aureus [44]): 1 µg/mL (≈ 2.96 µM)
MIC50 (Staphylococcus [45]): 0.5 µg/mL (≈ 1.48 µM)
MIC90 (Staphylococcus [45]): 1 µg/mL (≈ 2.96 µM)
ED50 (Staphylococcus aureus [46]): 8.7 mg/kg

CC(=O)NC[C@H]1CN(c2ccc(C(C)=O)cc2)C(=O)O1 [DUP-721]
MIC (Staphylococcus aureus [47]): 0.5 µg/mL (≈ 1.81 µM)
